The nature of data set [1]: Drug metabolism in human serum assessed as psilocin formation at 2.5 uM after 120 mins by LC-MS analysis. The data set is classed as ADME, cell-free. As to conditions: 2 h. An outline of the steps:
(§1)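 2.5 μM compound in 50 mM potassium phosphate pH 7.4 with 3 mM MgCl2, 1 mM EDTA and an NADPH regenerating system. Incubated at 37 °C with human liver or intestinal S9 or microsomes (400 μg/mL protein) or 10% human AB serum. Acetonitrile quench, then LC-MS; psilocin concentration read at 120 min.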

The nature of data set [2]: Drug metabolism in po dosed C57BL/6 mouse assessed as psilocin formation measured upto 24 hrs by LC-MS analysis. The data set is classed as ADME, organism-based. The conditions noted are these: in vivo, dose 1-10 mg/kg.
Data set [3] in a line: Metabolic stability in human serum assessed as half life at 2.5 uM measured upto 120 mins in presence of NADPH by LC-MS analysis. It is filed as ADME, cell-free. The conditions noted are these: 2 h. An outline of the steps:
(§2)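 2.5 μM compound at 37 °C in 50 mM potassium phosphate pH 7.4 with 3 mM MgCl2, 1 mM EDTA and an NADPH regenerating system. […] Sampled at 0–120 min in 20-min steps, acetonitrile quench, LC-MS of parent. T1/2 from one-phase exponential decay fit.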

The nature of data set [4]: Drug metabolism in C57BL/6 mouse assessed as psilocin formation at 10 mg/kg, po measured after 8 hrs by LC-MS analysis. It is filed as ADME, organism-based. The conditions noted are these: in vivo.
A short description of data set [5]: Drug metabolism in human intestine S9 fraction assessed as psilocin formation at 2.5 uM after 120 mins by LC-MS analysis. It is filed as ADME, subcellular. The conditions noted are these: s9, 2 h. The procedure, abridged:
as §1

The subject of data set [6] is Mus musculus. The data set is described as follows: Anxiolytic activity in non-stressed mouse assessed as reduction in marble-burying behavior by measuring decrease in number of buried marbles at 10 mg/kg, po measured after 1 day. The data set is classed as functional, organism-based.
A short description of data set [7]: Metabolic stability in human intestine microsomes assessed as half life at 2.5 uM measured upto 120 mins in presence of NADPH by LC-MS analysis. As to conditions: 2 h. The data set is classed as ADME, Microsome. The procedure, abridged:
as §2

The nature of data set [8]: Metabolic stability in human intestine S9 fraction assessed as half life at 2.5 uM measured upto 120 mins in presence of NADPH by LC-MS analysis. The conditions noted are these: s9, 2 h. The data set is classed as ADME, subcellular. The procedure, abridged:
as §2

Data set [9] concerns Mus musculus. As to the kind of experiment: Anxiolytic activity in non-stressed mouse assessed as reduction in marble-burying behavior by measuring decrease in number of buried marbles at 10 mg/kg, po measured upto 7 days. The data set is classed as functional, organism-based. As to conditions: time <= 7.0 day.
Data set [10] can be described thus: Metabolic stability in human liver microsomes assessed as half life at 2.5 uM measured upto 120 mins in presence of NADPH by LC-MS analysis. The data set is classed as ADME, Microsome. As to conditions: for t1/2: microsomes, 2 h, 2.5 µM. The procedure, abridged:
as §2
For orientation: Liver microsomes are vesicles of endoplasmic reticulum, rich in cytochrome P450 enzymes.

The nature of data set [11]: Drug metabolism in C57BL/6 mouse assessed as psilocin formation at 1 mg/kg, iv measured upto 24 hrs by LC-MS analysis. It is filed as ADME, organism-based. The conditions noted are these: in vivo.
Data set [12] is described as follows: Drug metabolism in human liver S9 fraction assessed as psilocin formation at 2.5 uM after 120 mins by LC-MS analysis. As to conditions: s9, 2 h. The data set is classed as ADME, subcellular. An outline of the steps: as §1
Data set [13] can be described thus: Drug metabolism in human liver microsomes assessed as psilocin formation at 2.5 uM after 120 mins by LC-MS analysis. It is filed as ADME, Microsome. As to conditions: 2 h. An outline of the steps: as §1
Data set [14] can be described thus: Drug metabolism in human intestine microsomes assessed as psilocin formation at 2.5 uM after 120 mins by LC-MS analysis. The data set is classed as ADME, Microsome. The conditions noted are these: 2 h. An outline of the steps:
as §1

In data set [15] the test system is Mus musculus. As to the kind of experiment: Psychedelic activity in mouse assessed as head-twitch response at 1 mg/kg, po measured after 15 to 30 mins. It is filed as functional, organism-based. As to conditions: time 15-30 min. An outline of the steps: (§3)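 C57BL/6 mice, singly housed for 2 days, with 30-min predose chamber acclimation. Single oral 1 mg/kg dose from 100 mM DMSO stock diluted in 0.9% saline; vehicle 1% DMSO in saline. Video-recorded after dosing; head twitches scored blind per 15-min interval (reference time course) or for the 15–30 min window. n = 2–4; one-way ANOVA.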

Data set [16] in a line: Metabolic stability in human liver S9 fraction assessed as half life at 2.5 uM measured upto 120 mins in presence of NADPH by LC-MS analysis. It is filed as ADME, subcellular. As to conditions: for t1/2: s9, 2 h, 2.5 µM. An outline of the steps:
as §2

A short description of data set [17]: Drug metabolism in C57BL/6 mouse assessed as psilocin formation at 10 mg/kg, po measured at 24 hrs by LC-MS analysis. The conditions noted are these: in vivo. The data set is classed as ADME, organism-based.
The nature of data set [18]: Anxiolytic activity in non-stressed mouse assessed as reduction in marble-burying behavior by measuring decrease in number of buried marbles at 1 mg/kg, po measured upto 7 days. The data set is classed as toxicity, organism-based. The conditions noted are these: in vivo, 168 h, time < 7 day. The procedure, abridged: (§4)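 Mixed-sex C57BL/6 mice, singly housed. Stress group: 7-day mild chronic stress paradigm with corticosterone 25 μg/mL in 1% ethanol drinking water plus daily 30-min restraint over the last 5 days; controls unstressed. Single oral dose in saline with 1% DMSO at 2.5 μL/g, given 24 h after stress. 10 marbles on 5 cm bedding; % buried over 20 min on days 1 and 7. Ordinary one-way ANOVA; n = 6–11.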

Data set [19] deals with Mus musculus. The data set is described as follows: Psychedelic activity in mouse assessed as head-twitch response at 1 mg/kg, po measured upto 90 mins. It is filed as functional, organism-based. The procedure, abridged:
as §3

Data set [20] has as its system Mus musculus. As to the kind of experiment: Anxiolytic activity in mouse assessed as reduction in MCSP induced marble-burying behavior by measuring decrease in number of buried marbles at 1 mg/kg, po measured upto 7 days. The data set is classed as functional, organism-based. As to conditions: time <= 7.0 day. An outline of the steps:
as §4

Data set [21] in a line: Drug metabolism in C57BL/6 mouse assessed as psilocin AUC(0 to last) at 10 mg/kg, po measured upto 24 hrs by LC-MS analysis. The data set is classed as ADME, organism-based. Details: dose 10 mg/kg, time < 24 hrs, route po. As to conditions: in vivo.
Data set [22] can be described thus: Drug metabolism in C57BL/6 mouse assessed as psilocin Cmax at 10 mg/kg, po measured upto 24 hrs by LC-MS analysis. It is filed as ADME, organism-based. On the set-up: time < 24 hrs, dose 10 mg/kg, route po. The conditions noted are these: in vivo.
Data set [23] in a line: Drug metabolism in C57BL/6 mouse assessed as psilocin AUC(0 to last) at 3 mg/kg, po measured upto 24 hrs by LC-MS analysis. It is filed as ADME, organism-based. Details: time < 24 hrs, dose 3 mg/kg, route po. The conditions noted are these: in vivo.
A short description of data set [24]: Drug metabolism in C57BL/6 mouse assessed as psilocin Cmax at 3 mg/kg, po measured upto 24 hrs by LC-MS analysis. The data set is classed as ADME, organism-based. Details: dose 3 mg/kg, time < 24 hrs, route po. The conditions noted are these: in vivo.

Structures are written as SMILES. The source made the active and inactive calls. The rule behind the calls is not given here.

In general, half-life refers to how long it takes for the measured level to halve. As to `CN(C)CCc1c[nH]c2cccc(OC(=O)SCc3ccccc3)c12`, the Drug metabolism in data set [1] is 0.385 µM; in [2], “Dose-Dependent Effect”; in data set [4], “Metabolite_Notdetected”; in data set [5], 0 µM; in [11], “Metabolite_Detected”; in [12] it was 1.233 µM. Also, the Drug metabolism was determined as 2.105 µM in data set [13] and 0.156 µM in data set [14]. For the same molecule, the t1/2 in [3] came out at 14 min; in data set [7] it was 71 min; in [8] it was 50 min. Also, the outcome with Mus musculus [6], in the data set with Mus musculus [9] and in the data set with Mus musculus [15] was Active. Also, the half-life at 2.5 µM in data set [10] (liver microsomes) amounted to 6 min; in data set [16] (liver S9 fraction), 5 min.

For the molecule `CN(C)CCc1c[nH]c2cccc(OC(=O)OCC3CC3)c12`, the Drug metabolism is 0.361 µM in [1]; “Dose-Dependent Effect” in data set [2]; 0.224 µM in [5]; “Metabolite_Detected” in data set [11]; 1.177 µM in data set [12]; 1.929 µM in data set [13]. For the same molecule, the results for the Drug metabolism result in data set [17] and in data set [14] were “Metabolite_Detected” and 0.157 µM, respectively. For the same molecule, the t1/2 in [3] is on record as 3 min; in data set [7], 271 min; in data set [8], 327 min; in [10] it was 4 min; in data set [16] it was 9 min. The outcome in the data set on Mus musculus [15] was inactive.

One may read the Cmax as the highest concentration seen after dosing. `CN(C)CCc1c[nH]c2cccc(OP(=O)(O)O)c12` [PSILOCYBIN]: the Drug metabolism is 0 µM in [1]; “Dose-Dependent Effect” in [2]; “Metabolite_Notdetected” in data set [4]; 0.621 µM in data set [5]; 0 µM in data set [12]; 0 µM in data set [13]. Also, the Drug metabolism in data set [14] was 0.172 µM. Also, the Activity result in data set [18] is recorded as “Non-Toxic”. The outcome in the data set with Mus musculus [19] and in the data set with Mus musculus [20] was Active. Also, the t1/2 in data set [7] turned out to be 195 min. Moreover, the AUClast in [21] amounted to 397.3 ng·h/mL; in data set [23], 84.4 ng·h/mL. Further, the maximum concentration (Cmax) in data set [22] is 243 ng/mL; in data set [24], 52.9 ng/mL.

Take `COc1ccc(C(=O)Oc2cccc3[nH]cc(CCN(C)C)c23)cc1`: the Drug metabolism in data set [1] is 1.097 µM; in [2], “Dose-Dependent Effect”; in data set [4], “Metabolite_Notdetected”; in data set [5], 0.114 µM; in [11] it was “Metabolite_Detected”; in data set [12], 1.95 µM. The Drug metabolism came out at 2.718 µM in [13] and 0.041 µM in [14]. The t1/2 was 1 min in data set [3]; 315 min in data set [7]; 132 min in data set [8]; 17 min in data set [10]; 21 min in data set [16]. For the same molecule, the result with Mus musculus [6], in the data set with Mus musculus [9] and with Mus musculus [15] was Active.

With `CN(C)CCc1c[nH]c2cccc(OC(=O)OCc3ccccc3)c12`, the Drug metabolism in data set [1] is 0 µM; in data set [2], “Dose-Dependent Effect”; in data set [5], 0.044 µM; in data set [11] it was “Metabolite_Detected”; in [12], 0.084 µM; in [13], 0.114 µM. The results for the Drug metabolism result in data set [17] and in data set [14] were “Metabolite_Detected” and 0.038 µM, respectively. Also, the t1/2 in data set [7] turned out to be 211 min; in data set [8], 529 min; in data set [10] it was 113 min.

With `CCCCC(=O)OCOc1cccc2[nH]cc(CCN(C)C)c12`, the Drug metabolism in data set [1] is 0 µM; in [2], “Dose-Dependent Effect”; in data set [4], “Metabolite_Notdetected”; in [5] it was 0.055 µM; in data set [11], “Metabolite_Detected”; in [12], 0.07 µM. The results for the Drug metabolism in [13] and in data set [14] were 0.132 µM and 0.081 µM, respectively. Besides, the t1/2 is on record as 3 min in data set [3]; 112 min in data set [7]; 39 min in [8]; 4 min in data set [10]; 5 min in data set [16].

Consider `CN(C)CCc1c[nH]c2cccc(OC(=O)CC3CC3)c12`, for which the Drug metabolism in data set [1] was 0.778 µM; in [2] it was “Dose-Dependent Effect”; in [4], “Metabolite_Notdetected”; in data set [5], 1.384 µM; in data set [11] it was “Metabolite_Detected”; in [12] it was 1.343 µM. Besides, the Drug metabolism was 1.89 µM in data set [13] and 0.927 µM in data set [14]. Also, the t1/2 in data set [3] turned out to be 1 min; in [7], 62 min; in data set [8], 104 min; in data set [10] it was 1 min; in data set [16], 3 min. Further, the outcome with Mus musculus [6] and in the data set on Mus musculus [15] was Active.

Source of the values: ChEMBL document CHEMBL5335796, “Novel Psilocin Prodrugs with Altered Pharmacological Properties as Candidate Therapies for Treatment-Resistant Anxiety Disorders” (J Med Chem, 2024).
